Data published in ChEMBL document CHEMBL3102739, “Synthesis and antiproliferative activity of conformationally restricted 1,2,3-triazole analogues of combretastatins in the sea urchin embryo model and against human cancer cell lines” (Bioorg Med Chem, 2014).
Activity calls are given as the source filed them. The calls are words filed in the database; no cut-off is given here.

Key:
Jurkat [1] = experiment: Induction of apoptosis in human Jurkat cells assessed as Bcl-2 expression at 15 nM after 24 to 48 hrs Western blotting analysis; format: functional, cell-based
Summary of the method: (§1)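 Treatment 24 or 48 h (Jurkat 15 nM, Jurkat/A4 150 nM for CA4P). Cells washed in ice-cold PBS and lysed 30 min at 4 °C in 20 mM Tris-HCl pH 7.4, 1% Triton X-100, 150 mM NaCl with protease inhibitors. Equal protein run on 12% SDS-PAGE and blotted to PVDF. Probed with monoclonal antibodies to caspase-9, caspase-2, Bcl-2 or XIAP for 2 h at room temperature, then HRP anti-mouse and ECL. β-actin used as loading control.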

Jurkat/A4 [2] = experiment: Induction of apoptosis in human Jurkat/A4 cells assessed as caspase 9 activation at 150 nM after 24 to 48 hrs by Western blotting analysis; format: functional, cell-based; summary of the method: as §1
Jurkat [3] = experiment: Cell cycle arrest in human Jurkat cells assessed as accumulation at sub-G1 phase at 15 nM after 48 hrs by propidium iodide staining-based flow cytometric analysis (reference value: 12.2%); format: functional
Jurkat/A4 [4] = experiment: Induction of apoptosis in human Jurkat/A4 cells assessed as reduction of XIAP expression at 150 nM after 24 hrs Western blotting analysis; format: functional, cell-based; summary of the method: as §1
Jurkat [5] = experiment: Induction of apoptosis in human Jurkat cells assessed as active caspase 3 expression at 15 nM after 24 hrs by FITC-conjugated flow cytometric analysis (reference value: 3.3%); format: functional
Summary of the method: (§2)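 Jurkat or Jurkat/A4 cells treated, then permeabilized per the manufacturer's protocol and stained with FITC-conjugated monoclonal antibody to active caspase-3. Percentage of positive cells (M1 gate) measured by flow cytometry. Untreated cells served as controls.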

Jurkat/A4 [6] = experiment: Induction of apoptosis in human Jurkat/A4 cells assessed as Bcl-2 expression at 150 nM after 24 to 48 hrs Western blotting analysis; format: functional, cell-based; summary of the method: as §1
[7] = Induction of apoptosis in human Jurkat/A4 cells assessed as active caspase 3 expression at 150 nM after 48 hrs by FITC-conjugated flow cytometric analysis (reference value: 1.1%); format: functional; summary of the method: as §2
Jurkat/A4 [8] = experiment: Induction of apoptosis in human Jurkat/A4 cells assessed as micronuclei formation after 48 hrs by May-Grunwald-Giemsa staining-based microscopic analysis; format: functional, cell-based
Summary of the method: (§3)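 Jurkat or Jurkat/A4 cells treated 48 h, with untreated cells as control. Cells cytospun, stained by May–Grünwald–Giemsa and examined by light microscopy with a 100× objective for micronuclei, membrane-enclosed fragments with unequally segregated chromosomes, and condensed nuclei.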

[9] = Induction of apoptosis in human Jurkat/A4 cells assessed as active caspase 3 expression at 150 nM after 24 hrs by FITC-conjugated flow cytometric analysis (reference value: 1.1%); format: functional; summary of the method: as §2
[10] = Cell cycle arrest in human Jurkat/A4 cells assessed as accumulation at sub-G1 phase at 150 nM after 48 hrs by propidium iodide staining-based flow cytometric analysis (reference value: 17.1%); format: functional
Jurkat [11] = experiment: Induction of apoptosis in human Jurkat cells assessed as small cell fragments with unequally segregated chromosomes enclosed by cell membrane after 48 hrs by May-Grunwald-Giemsa staining-based microscopic analysis; format: functional; summary of the method: as §3
Jurkat [12] = experiment: Induction of apoptosis in human Jurkat cells assessed as reduction of XIAP expression at 15 nM after 24 hrs Western blotting analysis; format: functional, cell-based; summary of the method: as §1
Jurkat [13] = experiment: Induction of apoptosis in human Jurkat cells assessed as caspase 2 activation at 15 nM after 24 to 48 hrs by Western blotting analysis; format: functional, cell-based; summary of the method: as §1
Jurkat/A4 [14] = experiment: Induction of apoptosis in human Jurkat/A4 cells assessed as caspase 2 activation at 150 nM after 24 to 48 hrs by Western blotting analysis; format: functional, cell-based; summary of the method: as §1
Jurkat/A4 [15] = experiment: Induction of apoptosis in human Jurkat/A4 cells assessed as small cell fragments with unequally segregated chromosomes enclosed by cell membrane after 48 hrs by May-Grunwald-Giemsa staining-based microscopic analysis; format: functional; summary of the method: as §3
[16] = Cell cycle arrest in human Jurkat/A4 cells assessed as decrease in accumulation at G0/G1 phase at 150 nM after 24 hrs by propidium iodide staining-based flow cytometric analysis; format: functional
Jurkat [17] = experiment: Cytotoxicity against human Jurkat cells assessed as cell viability after 48 hrs by trypan blue exclusion assay; format: functional, cell-based
Summary of the method: (§4)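 Compound added to exponentially growing Jurkat or Jurkat/A4 cells in RPMI-1640 with 10% FCS at 37 °C. Viable cells counted directly by trypan blue exclusion after 48 h. EC50 taken by linear interpolation of survival data. Mean±SD from three independent experiments.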

Jurkat [18] = experiment: Induction of apoptosis in human Jurkat cells assessed as caspase 9 activation at 15 nM after 48 hrs by Western blotting analysis; format: functional, cell-based; summary of the method: as §1
Jurkat [19] = experiment: Induction of apoptosis in human Jurkat cells assessed as active caspase 3 expression at 15 nM after 48 hrs by FITC-conjugated flow cytometric analysis (reference value: 3.3%); format: functional; summary of the method: as §2
[20] = Cell cycle arrest in human Jurkat/A4 cells assessed as increase in accumulation at G2/M phase at 150 nM after 24 hrs by propidium iodide staining-based flow cytometric analysis; format: functional
[21] = Cytotoxicity against human Jurkat/A4 cells assessed as cell death at 1 uM after 48 hrs by trypan blue exclusion assay relative to control; format: functional; summary of the method: as §4
Jurkat [22] = experiment: Cell cycle arrest in human Jurkat cells assessed as decrease in accumulation at G0/G1 phase at 15 nM after 24 hrs by propidium iodide staining-based flow cytometric analysis; format: functional
Jurkat [23] = experiment: Cell cycle arrest in human Jurkat cells assessed as increase in accumulation at G2/M phase at 15 nM after 24 hrs by propidium iodide staining-based flow cytometric analysis; format: functional
Jurkat [24] = experiment: Induction of apoptosis in human Jurkat cells assessed as active caspase 3 expression at 15 nM by FITC-conjugated flow cytometric analysis; format: functional, cell-based; details: TDE = time-dependent effect; summary of the method: as §2
Jurkat [25] = experiment: Induction of apoptosis in human Jurkat cells assessed as micronuclei formation after 48 hrs by May-Grunwald-Giemsa staining-based microscopic analysis; format: functional, cell-based; summary of the method: as §3

SMILES: COc1ccc(/C=C\c2cc(OC)c(OC)c(OC)c2)cc1OP(=O)([O-])[O-].[Na+].[Na+] [FOSBRETABULIN DISODIUM]
- Activity (Jurkat [1]): inactive
- Activity (Jurkat/A4 [2]): inactive
- Activity (Jurkat [3]): 39.5%
- Activity (Jurkat/A4 [4]): inactive
- Activity (Jurkat [5]): 15%
- Activity (Jurkat/A4 [6]): inactive
- Activity [7]: 1.6%
- Activity (Jurkat/A4 [8]): Active
- Activity [9]: 2.2%
- Activity [10]: 24.3%
- Activity (Jurkat [11]): Active
- Activity (Jurkat [12]): Active
- Activity (Jurkat [13]): Active
- Activity (Jurkat/A4 [14]): inactive
- Activity (Jurkat/A4 [15]): Active
- Activity [16]: Active
- EC50 (Jurkat [17]): 15 nM
- Activity (Jurkat [18]): Active
- Activity (Jurkat [19]): 31.6%
- Activity [20]: Active
- Activity [21]: <20%
- Activity (Jurkat [22]): Active
- Activity (Jurkat [23]): Active
- Activity (Jurkat [24]): tde
- Activity (Jurkat [25]): Active
